We go through five compounds from ChEMBL document CHEMBL2321797 (J Med Chem, 2013).

Molecules are shown by their SMILES. pEC50, pIC50: −log10 of the molar value. Active and inactive are the calls of the source. No cut-off for these calls is given here.

A short description of test [1]: (§1) Inhibition of HIV1 Envelope glycoprotein-mediated cell-cell fusion expressed in human HL2/3 cells coincubated with human TZM-b1 cells after 6 to 8 hrs by luciferase assay. Format: cell-based. The conditions noted are these: Human immunodeficiency virus 1, TZM-b1.
Test [2] has as its system TZM-b1. The test is described as §1. The conditions noted are these: Human immunodeficiency virus 1. Format: cell-based.
For test [3], the system named is Human immunodeficiency virus 1. Nature of the test: Antiviral activity against Human immunodeficiency virus 1 assessed as inhibition of viral replication. Format: functional, organism-based. The procedure, abridged: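 NL4-3 mutant panel (D36G T20-sensitive; five T20-resistant NHR variants) infecting MT-2 cells with peptides at graded concentrations. p24 measured by ELISA on day 4. Run in triplicate as mean ± SD; IC50 and fold change vs D36G.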

Take `Cc1ccc(C)n1-c1ccc(OCC(=O)O)c(C(=O)O)c1`: the pIC50 in test [1] is < 4.00.

Turning to `Cc1cc(C(=O)O)c(C)n1-c1ccc(O)c(C(=O)O)c1`, in test [2], the inhibition entry was “inactive”.

Regarding `Cc1ccc(C)n1-c1ccc(O)c(C(=O)O)c1`, the pEC50 in test [3] was 6.16.

For `Cc1cc(C(=O)O)c(C)n1-c1ccc(C(=O)O)c(O)c1`, in test [2], the inhibition entry was “inactive”.

`Cc1ccc(C)n1-c1ccc(C(=O)O)c(OCC(=O)O)c1`: the pIC50 in test [1] was < 4.00.

One may read the pIC50 as −log10 of the IC50, conventionally taken in molar units. What is called pEC50 is −log10 of the EC50, conventionally taken in molar units.
